Two molecules from article PMC6482079 (European journal of pharmaceutical sciences : official …, 2019) can be followed below.

The subject of data set [1] is A/WSN/33 (H1N1). Briefly: Time-of-addition experiment in MDCK cells. It counts as cell-based, influenza A virus. The note with it: NMS-873 1.8 μM; for antiviral activity when added at 8 h post infection / effect on virus replication when present before or during infection: oseltamivir carboxylate 1 μM.
In data set [2] the test system is A/WSN/33 (H1N1). It counts as cell-based, influenza A virus.
A short description of data set [3]: in vitro. As to conditions: dog.
In data set [4] the test system is MDCK cells. As to conditions: MDCK cells treated for 48 h.
Data set [5] has as its system influenza A and B viruses. The data set is described as follows: Plaque reduction assay, summary over the tested panel of viruses. It counts as cell-based. The note with it: Influenza A virus, read-out: EC50 values against these viruses. On the technique in general: Plaques are areas of infected cells; plaque reduction assays count them against a control.
Data set [6] has as its system influenza vRNPs (NP) nuclear export. It counts as cell-based, influenza A virus.
The subject of data set [7] is A/WSN/33 (H1N1) viral proteins. It counts as cell-based, influenza A virus.
For data set [8], the system named is A/Washington/29/2009 (H1N1). The format is cell-based, influenza A virus. As to conditions: NMS-873 1 or 3 μM, oseltamivir carboxylate 1 μM.
For data set [9], the system named is B/Wisconsin/1/2010 (Yamagata). Briefly: Viral titer reduction at high MOI. It counts as cell-based, influenza B virus. The note with it: both 12 h p.i. and 24 h p.i., MOI of 1, MDCK.
The test system of data set [10] is A549 cells. The data set is described as follows: Cellular cytotoxicity in A549 cells. The format is cell-based, human. As to conditions: 3 μM. A digest of the protocol:
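A549 human alveolar epithelial cells were incubated with serial concentrations of the test compound, up to 3 μM, for 24 or 48 h. Cell viability was then measured by neutral red uptake.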

“And” between values parts separate entries of the source, which are not always exact repeats. Identical values can stand only once.

As to `CCC(CC)O[C@@H]1C=C(C(=O)O)C[C@H](N)[C@H]1NC(C)=O` [Oseltamivir carboxylate], in data set [1], the “antiviral activity when added at 8 h post infection” value is “potent inhibition” and the “effect on virus replication when present before or during infection” value is “no effect”. In data set [2], the “reduction of viral titer” value is given as 2.1–2.5 log10 units.
What is called EC50 is the concentration giving half of the maximal effect. Turning to `Cc1cc(OCc2nnc(SC3CCCC3)n2-c2cccnc2)ccc1-c1ccc(S(C)(=O)=O)cc1` [NMS-873], the CC50 in data set [3] came out at 2720 ± 30 nM. Moreover, the “concentration up to which no cellular cytotoxicity was observed” value in data set [4] is “up to 1.85 μM”. Moreover, the 50% effective concentration (EC50) in data set [5] lay in the range of 28 to 56 nM. In data set [6], the NP subcellular localization result is recorded as “NP largely accumulated in the nucleus”; the “virus entry and NP nuclear import” value is “neither affected the virus entry nor NP nuclear import”. Moreover, in [1], the “antiviral efficacy when added at 6 h post infection” value is listed as “dramatically decreased”, the “antiviral activity when added at 8 h post infection” value is “completely abolished” and the “effect on virus replication when present before or during infection” value is on record as “no antiviral activity was observed”. Further, in data set [7], the “levels of other viral proteins PA, PB1, HA and NS1” value is “broadly reduced”; the “protein expression levels of M1 and NP” value is “significantly reduced”. Moreover, the “antiviral activity (viral titer)” value in [8] is listed as “potent antiviral activity”. Also, in data set [9] (1 μM), the “reduction of viral titer” value is reported as “more than 1.8 log10 units”. Besides, the “inhibition of virus (viral titer)” value in data set [9] (3 μM) was “completely inhibited”. For the same molecule, in data set [2], the “reduction of viral titer” value is 1.3–1.4 log10 units and 2.2–3.1 log10 units. Moreover, in [10], the “cytotoxicity at highest drug concentration tested” value is “not cytotoxic”.
